Assay results as given in ChEMBL document CHEMBL4477169, “Vestitol Isolated from Brazilian Red Propolis Inhibits Neutrophils Migration in the Inflammatory Process: Elucidation of the Mechanism of Action” (J Nat Prod, 2016).
Active and inactive are the calls of the source. The rule behind the calls is not given here.

Assays:
Mus musculus [1] = assay: Antiinflammatory activity in C57BL/6 mouse assessed as reduction in CXCL2/MIP-2 release in peritoneal cavity at 10 mg/kg, sc dosed 30 mins prior mBSA challenge measured after 3 hrs post mBSA challenge by ELISA; assay type: functional, organism-based
Method in brief: (§1)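 Male SPF C57BL/6 mice (20−22 g) given sc vehicle or test agent 30 min before ip LPS (300 ng/cavity, in saline) or mBSA (30 μg/cavity) in mBSA-immunized mice. Peritoneal fluid collected after 1.5 or 3 h. TNF-α, IL-1β, CXCL1/KC and CXCL2/MIP-2 measured by ELISA, expressed as pg/mL. Mean ± SEM, n = 4−5, Tukey's test.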

Mus musculus [2] = assay: Antiinflammatory activity in C57BL/6 mouse assessed as reduction in CXCL1/KC release in peritoneal cavity at 10 mg/kg, sc dosed 30 mins prior LPS challenge measured after 3 hrs post LPS challenge by ELISA; assay type: functional, organism-based; method in brief: as §1
Mus musculus [3] = assay: Antiinflammatory activity in C57BL/6 mouse assessed as reduction in CXCL2/MIP-2 release in peritoneal cavity at 10 mg/kg, sc dosed 30 mins prior LPS challenge measured after 3 hrs post LPS challenge by ELISA; assay type: functional, organism-based; method in brief: as §1
Mus musculus [4] = assay: Antiinflammatory activity in C57BL/6 mouse assessed as reduction in CXCL1/KC release in peritoneal cavity at 10 mg/kg, sc dosed 30 mins prior mBSA challenge measured after 3 hrs post mBSA challenge by ELISA; assay type: functional, organism-based; method in brief: as §1
Mus musculus [5] = assay: Antiinflammatory activity in C57BL/6 mouse assessed as reduction in TNFalpha release in peritoneal cavity at 10 mg/kg, sc dosed 30 mins prior LPS challenge measured after 1.5 hrs post LPS challenge by ELISA
Neutrophil [6] = assay: Reduction in CXCL2/MIP2-induced chemotaxis in mouse bone marrow neutrophils at 3 and 10 uM pre-treated for 30 mins prior CXCL2/MIP2-challenge measured after 60 mins using Boyden's chamber by chemotaxis assay; assay type: functional, cell-based
Method in brief: (§2)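 Percoll-isolated bone marrow neutrophils (1 × 10^6 cells/mL) pre-incubated 30 min at 37 °C, 5% CO2 (1, 3 or 10 μM). Boyden chamber with 5-μm membrane; CXCL2/MIP-2 30 ng/mL or LTB4 in 0.01% RPMI-BSA as chemoattractant, RPMI-BSA as negative control. Migration 60 min. Panotic-stained cells averaged over 5 fields at 1000×; triplicate, n = 3−4.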

Neutrophil [7] = assay: Induction of apoptosis in mouse bone marrow neutrophils assessed as early apoptotic cells at 10 uM measured after 4 hrs by Annexin V-FITC/propidium iodide staining-based flow cytometry (reference value: 3.49 %); assay type: cell-based
Mus musculus [8] = assay: Antiinflammatory activity in specific-pathogen free C57BL/6 mouse assessed as reduction in LPS-induced neutrophil migration in peritoneal activity at 10 mg/kg, sc dosed 15 mins prior LPS challenge measured after 6 hrs post LPS challenge by optical microscopic analysis; assay type: functional, organism-based
Method in brief: (§3)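 Wild-type C57BL/6 or iNOS−/− male mice dosed sc (10 mg/kg), then ip LPS (300 ng/cavity) 15 min later. Killed at 6 h; peritoneal cavity washed. Total and differential cell counts done. Mean ± SEM, n = 4−5, Tukey's test.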

Mus musculus [9] = species on record: Mus musculus; assay: Reduction in LTB4-induced chemotaxis in mouse bone marrow neutrophils at 3 and 10 uM pre-treated for 30 mins prior LTB4-challenge measured after 60 mins using Boyden's chamber by chemotaxis assay; assay type: functional; method in brief: as §2
[10] = Induction of apoptosis in mouse bone marrow macrophages assessed as early apoptotic cells at 10 uM measured after 4 hrs by Annexin V-FITC/propidium iodide staining-based flow cytometry (reference value: 5.03 %); assay type: cell-based; settings: bmdm
Neutrophil [11] = assay: Effect on CXCR2 expression in mouse bone marrow neutrophils at 10 uM measured after 1.5 hrs by flow cytometric analysis; assay type: functional, cell-based
Method in brief: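 Percoll-isolated (72%/65%) bone marrow neutrophils (1 × 10^6 cells/mL, ~95% pure) incubated 1.5 h with 10 μM. Stained 20 min at 4 °C with APC-anti-Ly6G (1:200) and PE-anti-CXCR2 (1:50). Fixed in PBS/2% formaldehyde; two-color flow cytometry. Mean ± SEM, n = 3−4.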

Mus musculus [12] = assay: Antiinflammatory activity in C57BL/6 mouse assessed as reduction in IL1-beta release in peritoneal cavity at 10 mg/kg, sc dosed 30 mins prior mBSA challenge measured after 3 hrs post mBSA challenge by ELISA
Mus musculus [13] = assay: Antiinflammatory activity in iNOS-/- mouse assessed as reduction in LPS-induced neutrophil migration in peritoneal activity at 10 mg/kg, sc dosed 15 mins prior LPS challenge measured after 6 hrs post LPS challenge by optical microscopic analysis; assay type: functional, organism-based; method in brief: as §3
Mus musculus [14] = assay: Antiinflammatory activity in C57BL/6 mouse assessed as reduction in LPS-induced leukocyte adhesion in mesenteric venules at 10 mg/kg, sc dosed 30 mins prior LPS-challenge measured after 2 to 4 hrs post LPS challenge by intravital microscopy; assay type: functional, organism-based
Method in brief: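 Mice dosed sc 30 min before ip LPS (300 ng/cavity). Animals anesthetized 2 or 4 h after the stimulus and mesentery exposed on a 37 °C thermostatted plate. Post-capillary venules of 10−18 μm diameter imaged. Rolling leukocytes counted over 10 min; cells stationary >30 s scored adherent. Five fields per animal. Mean ± SEM, n = 4−5.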

Neutrophil [15] = assay: Induction of apoptosis in mouse bone marrow neutrophils assessed as necrotic cells at 10 uM measured after 4 hrs by Annexin V-FITC/propidium iodide staining-based flow cytometry (reference value: 0.898 %); assay type: cell-based
[16] = Induction of apoptosis in mouse bone marrow neutrophils assessed as viable cells at 10 uM measured after 4 hrs by Annexin V-FITC/propidium iodide staining-based flow cytometry (reference value: 90.8 %); assay type: cell-based, Neutrophil; settings: read-out: Activity
Mus musculus [17] = assay: Antiinflammatory activity in C57BL/6 mouse assessed as reduction in LPS-induced leukocyte rolling in mesenteric venules at 10 mg/kg, dosed 30 mins prior LPS-challenge measured by intravital microscopy
[18] = Induction of apoptosis in mouse bone marrow macrophages assessed as necrotic cells at 10 uM measured after 4 hrs by Annexin V-FITC/propidium iodide staining-based flow cytometry (reference value: 0.69 %); assay type: cell-based; settings: bmdm
Mus musculus [19] = assay: Antiinflammatory activity in C57BL/6 mouse assessed as reduction in LPS-induced neutrophil migration in peritoneal activity at 1 to 10 mg/kg, sc dosed 30 mins prior LPS challenge measured after 6 hrs post LPS challenge using Neubauer chamber by optical microscopic analysis; assay type: functional, organism-based
Method in brief: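 Male SPF C57BL/6 mice (20−22 g) dosed sc (1, 3 or 10 mg/kg) 30 min before ip LPS (300 ng/cavity). Killed at 6 h; cavity washed with 3 mL PBS/1 mM EDTA. Total cells counted in a Neubauer chamber; differential count of 100 cells on Panotic-stained cytospins at 1000×. Neutrophils per cavity, mean ± SEM, n = 4−5.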

Mus musculus [20] = assay: Antiinflammatory activity in C57BL/6 mouse assessed as reduction in mBSA-induced neutrophil migration in peritoneal activity at 1 to 10 mg/kg, sc dosed 21 days after immunization 15 mins prior to mBSA challenge measured after 6 hrs post mBSA challenge using Neubauer chamber by cell counting method
[21] = Induction of apoptosis in mouse bone marrow macrophages assessed as viable cells at 10 uM measured after 4 hrs by Annexin V-FITC/propidium iodide staining-based flow cytometry (reference value: 92 %); assay type: cell-based, BMDM; settings: read-out: Activity
BMDM [22] = assay: Antiinflammatory activity in LPS-stimulated mouse bone marrow macrophages assessed as reduction in CXCL1/KC release at 1 to 10 uM pre-incubated for 30 mins prior LPS challenge measured after 4 hrs by ELISA; assay type: functional, cell-based
Method in brief: (§4)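 Femur/tibia bone marrow cells differentiated 7 days at 37 °C, 5% CO2 in RPMI with 10% FBS, penicillin, L-glutamine and 20% L929 supernatant. Macrophages seeded at 2 × 10^5/well and adhered 2 h. Pre-treated 30 min (1, 3 or 10 μM), then LPS 10 ng/mL for 4 h. Supernatant CXCL1/KC and CXCL2/MIP-2 measured by ELISA (pg/mL).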

BMDM [23] = assay: Antiinflammatory activity in LPS-stimulated mouse bone marrow macrophages assessed as reduction in CXCL2/MIP-2 release at 1 to 10 uM pre-incubated for 30 mins prior LPS challenge measured after 4 hrs by ELISA; assay type: functional, cell-based; method in brief: as §4
[24] = Induction of apoptosis in mouse bone marrow macrophages assessed as late apoptotic cells at 10 uM measured after 4 hrs by Annexin V-FITC/propidium iodide staining-based flow cytometry (reference value: 2.29 %); assay type: cell-based; settings: bmdm
Neutrophil [25] = assay: Reduction of calcium influx in LTB4-induced mouse bone marrow neutrophils at 10 uM measured after 30 mins by Fluo 3-AM dye-based analysis; assay type: functional, cell-based
Method in brief: (§5)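 Bone marrow neutrophils (1 × 10^6/mL) loaded with Fluo 3-AM for 40 min at 37 °C, 5% CO2, then incubated 30 min with 10 μM. Plated at 2 × 10^5 cells/well. CXCL2/MIP-2 (30 ng/mL) or LTB4 added automatically in a FlexStation 3 microplate reader and calcium influx fluorescence recorded.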

Neutrophil [26] = assay: Induction of apoptosis in mouse bone marrow neutrophils assessed as late apoptotic cells at 10 uM measured after 4 hrs by Annexin V-FITC/propidium iodide staining-based flow cytometry (reference value: 4.8 %); assay type: cell-based
Neutrophil [27] = assay: Reduction of calcium influx in CXCL2/MIP2-induced mouse bone marrow neutrophils at 10 uM measured after 30 mins by Fluo 3-AM dye-based analysis; assay type: functional, cell-based; method in brief: as §5

COc1ccc([C@H]2COc3cc(O)ccc3C2)c(O)c1
Activity (Mus musculus [1]): Active
Activity (Mus musculus [2]): Active
Activity (Mus musculus [3]): Active
Activity (Mus musculus [4]): Active
Activity (Mus musculus [5]): inactive
Activity (Neutrophil [6]): Active
Activity (Neutrophil [7]): 2.93%
Activity (Mus musculus [8]): Active
Activity (Mus musculus [9]): Active
Activity [10]: 6.62%
Activity (Neutrophil [11]): inactive
Activity (Mus musculus [12]): inactive
Activity (Mus musculus [13]): Active
Activity (Mus musculus [14]): Active
Activity (Neutrophil [15]): 0.546%
viability at 4 h, 10 µM [16]: 93.8%
Activity (Mus musculus [17]): Active
Activity [18]: 1.03%
Activity (Mus musculus [19]): Active
Activity (Mus musculus [20]): Active
viability at 4 h, 10 µM [21]: 89%
Activity (BMDM [22]): Active
Activity (BMDM [23]): Active
Activity [24]: 3.35%
Activity (Neutrophil [25]): Active
Activity (Neutrophil [26]): 2.72%
Activity (Neutrophil [27]): Active
